Data as given in ChEMBL document CHEMBL3774372, “Design, physico-chemical properties and biological evaluation of some new N-[(phenoxy)alkyl]- and N-{2-[2-(phenoxy)ethoxy]ethyl}aminoalkanols as anticonvulsant agents” (Bioorg Med Chem, 2016).
pIC50: −log10 of the molar value. Active and inactive are the calls of the source.

Experiments:
[1] = biological target: 5-hydroxytryptamine receptor 2B (Homo sapiens, UniProt P41595); assay: Displacement of [125I](+/-)DOI from human recombinant 5-HT2B receptor expressed in CHO cells; type: cell-based
Sequence of 5-hydroxytryptamine receptor 2B (P41595 whole entry): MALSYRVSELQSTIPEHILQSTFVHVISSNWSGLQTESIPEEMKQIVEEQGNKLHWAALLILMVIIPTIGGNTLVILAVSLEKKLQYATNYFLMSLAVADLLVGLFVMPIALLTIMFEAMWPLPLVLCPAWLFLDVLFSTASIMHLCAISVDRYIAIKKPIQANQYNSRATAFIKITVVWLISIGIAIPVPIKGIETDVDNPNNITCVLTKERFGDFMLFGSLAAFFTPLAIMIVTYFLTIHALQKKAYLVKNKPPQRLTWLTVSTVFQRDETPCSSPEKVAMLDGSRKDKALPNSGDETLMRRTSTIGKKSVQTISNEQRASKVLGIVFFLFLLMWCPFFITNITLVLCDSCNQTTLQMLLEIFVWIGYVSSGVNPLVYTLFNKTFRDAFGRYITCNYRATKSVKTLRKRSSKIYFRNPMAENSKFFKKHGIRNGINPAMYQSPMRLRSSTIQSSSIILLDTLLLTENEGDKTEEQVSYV

[2] = Displacement of [3H]TCP from rat cerebral cortex PCP receptor; type: tissue-based
Procedure, shortened: (§1)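 Radioligand binding on rat cerebral cortex preparations: [35S]TBPS (GABA-gated Cl⁻ channel), [125I]apamin (SKCa), [3H]batrachotoxinin (Na⁺ site 2), [35S]dATPαS (P2Y), [3H]TCP (PCP), [3H]flunitrazepam (central BZD).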

Rattus norvegicus [3] = assay: Anticonvulsant activity in rat assessed as protection against maximal electric shock-induced seizures at 30 mg/kg, po measured after 0.5 hrs; type: functional, organism-based
Procedure, shortened: (§2)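 Rats dosed ip or orally as 0.5% methylcellulose suspension; maximal electroshock at listed time. Protection = abolition of hindlimb tonic extension; 4 rats per group, scored protected/tested.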

Rattus norvegicus [4] = assay: Anticonvulsant activity in rat assessed as protection against maximal electric shock-induced seizures at 30 mg/kg, po measured after 1 hr; type: functional, organism-based; procedure, shortened: as §2
Mus musculus [5] = assay: Anticonvulsant activity in mouse assessed as protection against maximal electric shock-induced seizures at 100 mg/kg, ip measured after […]; type: functional, organism-based
Mus musculus [6] = assay: Anticonvulsant activity in mouse assessed as protection against 6 Hz psychomotor seizure at 100 mg/kg, ip after 2 hrs; type: functional, organism-based
Procedure, shortened: (§3)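 Suspension in 0.5% methylcellulose given ip to mice; corneal stimulation with 0.2 ms monopolar rectangular pulses at 6 Hz for 3 s from a constant current device, mice restrained then released to observation cage. Protected if normal exploratory behaviour resumed within 10 s of stimulation. Scored as protected/tested, 4 mice per group.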

Mus musculus [7] = assay: Neurotoxicity in mouse at 100 mg/kg, ip after 2 hrs by rotarod test; type: toxicity, organism-based; details: in vivo
Procedure, shortened: (§4)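 Mice were dosed ip with compound suspended in 0.5% methylcellulose. Rotarod: a 1 in. knurled rod turning at 6 rpm. Neurotoxicity was scored as failure to stay on the rod for at least 1 min in each of three trials. Results are given as the number of animals affected out of the number tested.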

Rattus norvegicus [8] = assay: Anticonvulsant activity in rat assessed as protection against maximal electric shock-induced seizures at 30 mg/kg, po measured after 2 hrs; type: functional, organism-based; procedure, shortened: as §2
Rattus norvegicus [9] = assay: Anticonvulsant activity in rat assessed as protection against maximal electric shock-induced seizures at 30 mg/kg, po measured after 4 hrs; type: functional, organism-based; procedure, shortened: as §2
Rattus norvegicus [10] = assay: Neurotoxicity in rat at 30 mg/kg, ip after […] by rotarod test; type: toxicity, organism-based; details: in vivo
Rattus norvegicus [11] = assay: Neurotoxicity in rat at 30 mg/kg, ip after 0.5 hrs by rotarod test; type: toxicity, organism-based; details: in vivo
Rattus norvegicus [12] = assay: Neurotoxicity in rat at 30 mg/kg, ip after 1 hr by rotarod test; type: toxicity, organism-based; details: in vivo
Rattus norvegicus [13] = assay: Neurotoxicity in rat at 30 mg/kg, ip after 2 hrs by rotarod test; type: toxicity, organism-based; details: in vivo
Rattus norvegicus [14] = assay: Neurotoxicity in rat at 30 mg/kg, ip after 4 hrs by rotarod test; type: toxicity, organism-based; details: in vivo
Rattus norvegicus [15] = assay: Neurotoxicity in rat at 30 mg/kg, po after […] by rotarod test; type: toxicity, organism-based; details: in vivo
Rattus norvegicus [16] = assay: Neurotoxicity in rat at 30 mg/kg, po after 0.5 hrs by rotarod test; type: toxicity, organism-based; details: in vivo
Rattus norvegicus [17] = assay: Neurotoxicity in rat at 30 mg/kg, po after 1 hr by rotarod test; type: toxicity, organism-based; details: in vivo
Rattus norvegicus [18] = assay: Neurotoxicity in rat at 30 mg/kg, po after 2 hrs by rotarod test; type: toxicity, organism-based; details: in vivo
Rattus norvegicus [19] = assay: Neurotoxicity in rat at 30 mg/kg, po after 4 hrs by rotarod test; type: toxicity, organism-based; details: in vivo
Mus musculus [20] = assay: Anticonvulsant activity in mouse assessed as protection against 6 Hz psychomotor seizure at 100 mg/kg, ip after 4 hrs; type: functional, organism-based; procedure, shortened: as §3
Mus musculus [21] = assay: Anticonvulsant activity in mouse assessed as protection against maximal electric shock-induced seizures at 30 mg/kg, ip measured after 1 hr; type: functional, organism-based
Procedure, shortened: (§5)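 Mice dosed ip with suspension in 0.5% methylcellulose; maximal electroshock applied at the listed time after dosing. Protection = abolition of hindlimb tonic extension component of seizure; reported as animals protected/animals tested.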

Mus musculus [22] = assay: Anticonvulsant activity in mouse assessed as protection against maximal electric shock-induced seizures at 30 mg/kg, ip measured after 4 hrs; type: functional, organism-based; procedure, shortened: as §5
Mus musculus [23] = assay: Anticonvulsant activity in mouse assessed as protection against maximal electric shock-induced seizures at 100 mg/kg, ip measured after 0.5 hrs; type: functional, organism-based; procedure, shortened: as §5
Mus musculus [24] = assay: Anticonvulsant activity in mouse assessed as protection against maximal electric shock-induced seizures at 100 mg/kg, ip measured after 1 hr; type: functional, organism-based; procedure, shortened: as §5
Mus musculus [25] = assay: Anticonvulsant activity in mouse assessed as protection against maximal electric shock-induced seizures at 100 mg/kg, ip measured after 4 hrs; type: functional, organism-based; procedure, shortened: as §5
Mus musculus [26] = assay: Neurotoxicity in mouse at 30 mg/kg, ip after […] by rotarod test; type: toxicity, organism-based; details: in vivo
Mus musculus [27] = assay: Neurotoxicity in mouse at 30 mg/kg, ip after 0.5 hrs by rotarod test; type: toxicity, organism-based; details: in vivo; procedure, shortened: as §4
Mus musculus [28] = assay: Neurotoxicity in mouse at 30 mg/kg, ip after 1 hr by rotarod test; type: toxicity, organism-based; details: in vivo
Mus musculus [29] = assay: Neurotoxicity in mouse at 30 mg/kg, ip after 4 hrs by rotarod test; type: toxicity, organism-based; details: in vivo; procedure, shortened: as §4
Mus musculus [30] = assay: Neurotoxicity in mouse at 100 mg/kg, ip after 1 hr by rotarod test; type: toxicity, organism-based; details: in vivo; procedure, shortened: as §4
Mus musculus [31] = assay: Neurotoxicity in mouse at 100 mg/kg, ip after 4 hrs by rotarod test; type: toxicity, organism-based; details: in vivo; procedure, shortened: as §4
Rattus norvegicus [32] = assay: Anticonvulsant activity in rat assessed as protection against maximal electric shock-induced seizures at 30 mg/kg, ip measured after 1 hr; type: functional, organism-based; procedure, shortened: as §2
Rattus norvegicus [33] = assay: Anticonvulsant activity in rat assessed as protection against maximal electric shock-induced seizures at 30 mg/kg, ip measured after 4 hrs; type: functional, organism-based; procedure, shortened: as §2
Rattus norvegicus [34] = assay: Anticonvulsant activity in rat assessed as protection against maximal electric shock-induced seizures at 30 mg/kg, po measured after […]; type: functional, organism-based
Mus musculus [35] = assay: Anticonvulsant activity in ip dosed mouse assessed as protection against maximal electric shock-induced seizures; type: functional, organism-based
Procedure, shortened: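 Compound suspended in 0.5% methylcellulose and given ip to mice; screening doses 30, 100 and 300 mg/kg, read at 0.25–4 h. Protection was defined as abolition of hindlimb tonic extension.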

[36] = Neurotoxicity in ip dosed mouse by rotarod test; type: toxicity, organism-based; details: in vivo
Mus musculus [37] = assay: Anticonvulsant activity in ip dosed mouse assessed as protection against maximal electric shock-induced seizures measured after […]; type: functional
Mus musculus [38] = assay: Anticonvulsant activity in ip dosed mouse assessed as protection against subcutaneous pentylenetetrazol-induced seizures measured after […]; type: functional
[39] = Neurotoxicity in ip dosed mouse after […] by rotarod test; type: toxicity, organism-based; details: in vivo
[40] = Displacement of [35S]dATPalpha S from rat cerebral cortex P2Y receptor; type: tissue-based; procedure, shortened: as §1

## COc1cc(CC(C)N)c(OC)cc1I (racemic)
[1]
  pIC50: 8.60

## C[C@]12N[C@H](Cc3ccccc31)c1ccccc12 [DIZOCILPINE]
[2]
  pIC50: 8.34

## Cc1cccc(OCCCN2CCCC(O)C2)c1C (stereo not given)
Rattus norvegicus [3]
  Activity: inactive
Rattus norvegicus [4]
  Activity: inactive
Mus musculus [5]
  Activity: Active
Mus musculus [6]
  Activity: inactive
Mus musculus [7]
  Activity: Non-toxic
Rattus norvegicus [8]
  Activity: inactive
Rattus norvegicus [9]
  Activity: inactive
Rattus norvegicus [10]
  Activity: Non-toxic
Rattus norvegicus [11]
  Activity: Non-toxic
Rattus norvegicus [12]
  Activity: Non-toxic
Rattus norvegicus [13]
  Activity: Non-toxic
Rattus norvegicus [14]
  Activity: Non-toxic
Rattus norvegicus [15]
  Activity: Non-toxic
Rattus norvegicus [16]
  Activity: Non-toxic
Rattus norvegicus [17]
  Activity: Non-toxic
Rattus norvegicus [18]
  Activity: Non-toxic
Rattus norvegicus [19]
  Activity: Non-toxic
Mus musculus [20]
  Activity: inactive
Mus musculus [21]
  Activity: inactive
Mus musculus [22]
  Activity: inactive
Mus musculus [23]
  Activity: Active
Mus musculus [24]
  Activity: Active
Mus musculus [25]
  Activity: inactive
Mus musculus [26]
  Activity: Non-toxic
Mus musculus [27]
  Activity: Non-toxic
Mus musculus [28]
  Activity: Non-toxic
Mus musculus [29]
  Activity: Non-toxic
Mus musculus [30]
  Activity: Non-toxic
Mus musculus [31]
  Activity: Non-toxic
Rattus norvegicus [32]
  Activity: inactive
Rattus norvegicus [33]
  Activity: inactive
Rattus norvegicus [34]
  Activity: inactive

## Cc1cccc(C)c1OCCN[C@H](C)CO
Mus musculus [35]
  EC50: 5.34 mg/kg
[36]
  TD50: 29.5 mg/kg
Mus musculus [37]
  ED50: 5.34 mg/kg
Mus musculus [38]
  ED50: > 50 mg/kg
[39]
  TD50 at […]: 29.5 mg/kg

## Nc1ncnc2c1ncn2[C@@H]1O[C@H](COP(O)(=S)OP(=O)(O)OP(=O)(O)O)[C@@H](O)[C@H]1O (stereo not given in full)
[40]
  pIC50: 7.54
